The results in this text go back to ChEMBL document CHEMBL4610011, “Bilobalide and PC12 cells: A structure activity relationship study” (Bioorg Med Chem, 2020).

Assay [1] concerns PC-12. In words: Induction of neurite outgrowth in rat PC12 cells at 0.26 ug/ml incubated for 24 hrs by microscopic analysis. The assay is classed as functional, cell-based. In a few lines:
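PC12 cells (2,000/well, collagen I) were treated for 24 h in DMEM with 1% FBS, 1% horse serum and 10 ng/mL NGF containing substance, then cultured 24 h in the same medium without Aβ. Cells were imaged by microscopy before the viability read-out. Cells with neurites equal to, twice, or more than twice the cell length were counted.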

For assay [2], the system named is PC-12. In words: Neuroprotective activity against amyloid beta (1 to 40 residues)-induced toxicity in rat PC12 cells at 0.26 ug/mL pretreated for 24 hrs followed by 1 uM amyloid beta (1 to 40 residues) challenge and measured after 24 hrs by WST-8 assay. (In general: Tetrazolium dyes change colour on reduction, which living cells bring about.)
Assay [3] deals with PC-12. In words: Induction of cell proliferation in rat PC12 cells assessed as increase in cell viability at 0.26 ug/ml after 24 hrs in presence of 10 ng/ml NGF by WST-8 assay. Format: functional, cell-based. In outline: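 PC12 cells were seeded at 2,000 cells/well on type I collagen and grown 24 h in DMEM with 10% FBS and 10% horse serum at 37 °C, 5% CO₂. They were then given 24 h in DMEM with 1% FBS, 1% horse serum and 10 ng/mL NGF plus substance, followed by 24 h without Aβ. Viability was read by 10% WST-8 for 1–2 h at A450, relative to 0.004% DMSO vehicle.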

Calls of active or inactive are those of the source. The calls are words filed in the database; no cut-off is given here.

As for `CC(C)(C)C1=C(C=O)[C@](CC(=O)OCc2ccccc2)(C(=O)OCc2ccccc2)C=C1`, the outcome in the assay on PC-12 [1] and in the assay with PC-12 [2] was Active.
As to `CC(C)(C)[C@]1(O)C[C@@H]2OC(O)C[C@]2(CO)[C@@]12COC[C@@H]2O` (stereo partly drawn), the result in the assay with PC-12 [1] and in the assay with PC-12 [2] was inactive. Also, the result in the assay with PC-12 [3] was Active.
For the molecule `CC(C)(C)[C@]1(O)C[C@@H]2OC(=O)C[C@@]23C(=O)O[C@@H]2OC(=O)[C@H](O)[C@]213`, the outcome in the assay with PC-12 [1], in the assay with PC-12 [3] and in the assay on PC-12 [2] was Active.
As to `CC(=O)O[C@@H]1OC(=O)[C@H](OC(C)=O)[C@]12[C@@]13CC(=O)O[C@H]1C[C@]2(C(C)(C)C)OC3=O`, the outcome with PC-12 [1], with PC-12 [3] and with PC-12 [2] was Active.
On to `CC(C)(C)[C@@]12C[C@@H]3OC(=O)C[C@]3(C(=O)O1)[C@@]21[C@H](OC(=O)c2ccc(Br)cc2)OC(=O)[C@@H]1OC(=O)c1ccc(Br)cc1`, for which the result with PC-12 [1] and in the assay on PC-12 [2] was Active.
